ChEMBL document CHEMBL3351764, “Design, synthesis and biological activity of flavonoid derivatives as selective agonists for neuromedin U 2 receptor” (Bioorg Med Chem, 2014)
Activity calls are given as the source filed them. The rule behind the calls is not given here.

What was measured:
[1] = target: Melanocortin receptor 4 (Homo sapiens) (UniProt P32245); assay: Agonist activity at human MC4 receptor at 100 uM to 5 mM
[2] = target: Melanin-concentrating hormone receptor 1 (Homo sapiens) (UniProt Q99705); assay: Agonist activity at human MCH1 receptor at 100 uM to 5 mM
[3] = target: Adenosine receptor A2a (Homo sapiens) (UniProt P29274); assay: Agonist activity at human A2a receptor at 100 uM to 5 mM
[4] = target: Melanocortin receptor 3 (Homo sapiens) (UniProt P41968); assay: Agonist activity at human MC3 receptor at 100 uM to 5 mM
[5] = target: D(1A) dopamine receptor (Homo sapiens) (UniProt P21728); assay: Agonist activity at human D1 receptor at 100 uM to 5 mM
[6] = target: Adrenocorticotropic hormone receptor (Mus musculus) (UniProt Q64326); assay: Agonist activity at mouse MC2 receptor at 100 uM to 5 mM
[7] = target: Melanocyte-stimulating hormone receptor (Homo sapiens) (UniProt Q01726); assay: Agonist activity at human MC1 receptor at 100 uM to 5 mM
[8] = target: Melanocortin receptor 3 (Mus musculus) (UniProt P33033); assay: Agonist activity at mouse MC3 receptor at 100 uM to 5 mM
Neuromedin-U receptor 2 = Neuromedin-U receptor 2 (Homo sapiens, UniProt Q9GZQ4); assay: Agonist activity at human NMU2R transfected in HEK293 cells after 7 hrs by luciferase reporter gene assay; type: cell-based
In short: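 HEK-293 cells were stably co-transfected with a reporter gene construct and human NMU2R cDNA in pcDNA3.1(+), maintained under G418 selection at 37 °C in 5% CO2, then seeded and incubated overnight. Compounds were added at various concentrations for 7 h at 37 °C, followed by Bright-Glo luciferase read-out. Forskolin and NMU served as positive controls. EC50 was fitted by four-parameter logistic regression; means ± SEM of three independent experiments.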

[9] = target: T1, C5a anaphylatoxin chemotactic receptor 1 (Homo sapiens) (UniProt P21730); assay: Agonist activity at human C5a receptor at 100 uM to 5 mM
T1 sequence (whole entry): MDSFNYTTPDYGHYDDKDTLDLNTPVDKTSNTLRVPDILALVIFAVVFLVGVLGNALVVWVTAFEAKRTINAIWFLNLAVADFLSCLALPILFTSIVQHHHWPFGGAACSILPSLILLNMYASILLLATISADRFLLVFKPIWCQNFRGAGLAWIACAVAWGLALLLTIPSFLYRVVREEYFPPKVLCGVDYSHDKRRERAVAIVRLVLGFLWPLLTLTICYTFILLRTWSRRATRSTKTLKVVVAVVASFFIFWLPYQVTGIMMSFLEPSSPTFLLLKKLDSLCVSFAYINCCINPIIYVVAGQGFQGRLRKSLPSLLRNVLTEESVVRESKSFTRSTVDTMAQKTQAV

[10] = target: Melanocyte-stimulating hormone receptor (Mus musculus) (UniProt Q01727); assay: Agonist activity at mouse MC1 receptor at 100 uM to 5 mM
[11] = target: Glucagon receptor (Homo sapiens) (UniProt P47871); assay: Agonist activity at human Glu receptor at 100 uM to 5 mM
[12] = target: Melanocortin receptor 4 (Mus musculus) (UniProt P56450); assay: Agonist activity at mouse MC4 receptor at 100 uM to 5 mM
[13] = target: T2, Muscarinic acetylcholine receptor M1 (Homo sapiens) (UniProt P11229); assay: Agonist activity at human M1 receptor at 100 uM to 5 mM
T2 sequence (whole entry): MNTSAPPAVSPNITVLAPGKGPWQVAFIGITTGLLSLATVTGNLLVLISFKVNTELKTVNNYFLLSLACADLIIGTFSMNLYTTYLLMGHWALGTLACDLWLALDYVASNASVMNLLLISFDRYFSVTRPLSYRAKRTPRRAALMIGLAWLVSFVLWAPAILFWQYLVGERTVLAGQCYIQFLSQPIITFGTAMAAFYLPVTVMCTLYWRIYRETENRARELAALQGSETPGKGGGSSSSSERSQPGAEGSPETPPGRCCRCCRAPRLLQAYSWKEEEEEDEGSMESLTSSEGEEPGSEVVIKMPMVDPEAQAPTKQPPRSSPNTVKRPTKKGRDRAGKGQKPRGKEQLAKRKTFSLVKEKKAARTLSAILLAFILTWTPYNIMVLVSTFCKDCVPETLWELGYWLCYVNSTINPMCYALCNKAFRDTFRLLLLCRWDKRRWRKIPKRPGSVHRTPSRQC

[14] = target: T3, Orexin receptor type 2 (Homo sapiens) (UniProt O43614); assay: Agonist activity at human orexin 2 receptor at 100 uM to 5 mM
T3 sequence (whole entry): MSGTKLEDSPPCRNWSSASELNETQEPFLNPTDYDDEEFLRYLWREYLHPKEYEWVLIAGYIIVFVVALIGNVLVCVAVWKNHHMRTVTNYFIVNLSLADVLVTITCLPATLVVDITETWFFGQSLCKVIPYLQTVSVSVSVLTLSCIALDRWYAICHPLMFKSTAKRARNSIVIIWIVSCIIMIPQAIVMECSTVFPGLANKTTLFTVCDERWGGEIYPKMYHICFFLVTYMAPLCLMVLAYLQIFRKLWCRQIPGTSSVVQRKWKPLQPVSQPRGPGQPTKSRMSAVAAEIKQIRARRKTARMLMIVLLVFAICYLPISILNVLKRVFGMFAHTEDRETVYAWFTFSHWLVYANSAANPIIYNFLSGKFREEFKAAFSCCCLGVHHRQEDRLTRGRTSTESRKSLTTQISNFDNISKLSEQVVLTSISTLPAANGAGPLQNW

[15] = target: Adrenocorticotropic hormone receptor (Homo sapiens) (UniProt Q01718); assay: Agonist activity at human MC2 receptor at 100 uM to 5 mM
Sequence of Adrenocorticotropic hormone receptor (Homo sapiens) (Q01718 whole entry): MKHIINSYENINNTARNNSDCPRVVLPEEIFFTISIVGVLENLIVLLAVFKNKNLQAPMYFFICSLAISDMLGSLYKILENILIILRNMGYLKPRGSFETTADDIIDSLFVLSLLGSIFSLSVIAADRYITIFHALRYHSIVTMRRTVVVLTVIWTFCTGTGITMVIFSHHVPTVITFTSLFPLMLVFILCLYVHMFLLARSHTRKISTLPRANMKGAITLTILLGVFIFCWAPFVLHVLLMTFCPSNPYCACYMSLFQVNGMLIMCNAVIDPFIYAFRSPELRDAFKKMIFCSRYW

Sequence of D(1A) dopamine receptor (Homo sapiens) (P21728 whole entry): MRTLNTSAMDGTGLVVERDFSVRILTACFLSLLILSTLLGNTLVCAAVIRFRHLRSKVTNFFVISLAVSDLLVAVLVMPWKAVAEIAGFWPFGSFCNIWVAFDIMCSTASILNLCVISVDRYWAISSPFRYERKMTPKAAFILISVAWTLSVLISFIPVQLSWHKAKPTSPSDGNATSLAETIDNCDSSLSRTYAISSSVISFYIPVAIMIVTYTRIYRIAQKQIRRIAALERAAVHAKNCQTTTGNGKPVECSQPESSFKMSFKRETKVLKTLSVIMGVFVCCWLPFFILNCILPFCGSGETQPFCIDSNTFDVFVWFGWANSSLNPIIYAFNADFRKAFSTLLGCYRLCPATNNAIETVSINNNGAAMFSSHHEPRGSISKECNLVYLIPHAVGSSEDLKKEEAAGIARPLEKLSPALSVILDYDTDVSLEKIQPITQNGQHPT
Sequence of Melanin-concentrating hormone receptor 1 (Homo sapiens) (Q99705 whole entry): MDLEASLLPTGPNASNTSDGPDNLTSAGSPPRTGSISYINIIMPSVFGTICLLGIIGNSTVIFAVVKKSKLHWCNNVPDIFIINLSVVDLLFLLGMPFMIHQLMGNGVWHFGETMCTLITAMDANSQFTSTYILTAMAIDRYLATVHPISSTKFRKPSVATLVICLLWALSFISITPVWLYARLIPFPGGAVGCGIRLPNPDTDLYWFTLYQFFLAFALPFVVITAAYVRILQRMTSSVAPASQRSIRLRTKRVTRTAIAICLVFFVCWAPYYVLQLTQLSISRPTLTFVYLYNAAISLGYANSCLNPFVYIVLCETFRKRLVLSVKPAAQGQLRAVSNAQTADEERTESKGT
Sequence of Glucagon receptor (Homo sapiens) (P47871 whole entry): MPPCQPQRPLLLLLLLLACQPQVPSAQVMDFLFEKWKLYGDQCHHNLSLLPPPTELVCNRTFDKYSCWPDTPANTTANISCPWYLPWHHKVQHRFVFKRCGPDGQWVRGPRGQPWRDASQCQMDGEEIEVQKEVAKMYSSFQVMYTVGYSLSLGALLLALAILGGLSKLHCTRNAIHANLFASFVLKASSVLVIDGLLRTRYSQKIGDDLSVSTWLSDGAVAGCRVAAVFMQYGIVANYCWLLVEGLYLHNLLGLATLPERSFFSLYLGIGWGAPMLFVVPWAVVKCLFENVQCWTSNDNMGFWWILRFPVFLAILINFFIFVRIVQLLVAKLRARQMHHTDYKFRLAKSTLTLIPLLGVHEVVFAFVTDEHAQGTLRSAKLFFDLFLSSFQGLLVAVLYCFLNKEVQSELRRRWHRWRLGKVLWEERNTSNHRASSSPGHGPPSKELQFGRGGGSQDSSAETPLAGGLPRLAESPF
Sequence of Neuromedin-U receptor 2 (Q9GZQ4 whole entry): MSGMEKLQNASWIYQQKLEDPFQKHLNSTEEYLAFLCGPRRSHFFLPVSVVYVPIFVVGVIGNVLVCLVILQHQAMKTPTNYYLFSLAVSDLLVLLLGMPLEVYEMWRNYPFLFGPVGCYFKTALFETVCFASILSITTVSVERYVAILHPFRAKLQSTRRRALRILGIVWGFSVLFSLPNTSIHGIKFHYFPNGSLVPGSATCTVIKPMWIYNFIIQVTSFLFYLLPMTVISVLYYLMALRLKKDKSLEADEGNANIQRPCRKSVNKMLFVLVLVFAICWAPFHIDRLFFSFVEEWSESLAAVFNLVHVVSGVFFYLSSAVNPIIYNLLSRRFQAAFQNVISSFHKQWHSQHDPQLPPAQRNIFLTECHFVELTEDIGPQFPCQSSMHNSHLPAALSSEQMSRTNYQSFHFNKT
Sequence of Melanocortin receptor 3 (Mus musculus) (P33033 whole entry): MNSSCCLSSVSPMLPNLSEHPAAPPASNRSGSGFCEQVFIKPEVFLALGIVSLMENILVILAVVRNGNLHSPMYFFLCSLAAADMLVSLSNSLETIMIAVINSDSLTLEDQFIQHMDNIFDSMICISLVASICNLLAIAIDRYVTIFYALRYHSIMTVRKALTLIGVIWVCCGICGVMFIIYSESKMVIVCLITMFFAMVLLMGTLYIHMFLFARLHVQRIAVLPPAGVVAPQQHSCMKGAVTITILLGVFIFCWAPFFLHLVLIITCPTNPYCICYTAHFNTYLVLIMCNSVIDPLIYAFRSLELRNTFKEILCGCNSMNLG
Sequence of Melanocortin receptor 4 (Mus musculus) (P56450 whole entry): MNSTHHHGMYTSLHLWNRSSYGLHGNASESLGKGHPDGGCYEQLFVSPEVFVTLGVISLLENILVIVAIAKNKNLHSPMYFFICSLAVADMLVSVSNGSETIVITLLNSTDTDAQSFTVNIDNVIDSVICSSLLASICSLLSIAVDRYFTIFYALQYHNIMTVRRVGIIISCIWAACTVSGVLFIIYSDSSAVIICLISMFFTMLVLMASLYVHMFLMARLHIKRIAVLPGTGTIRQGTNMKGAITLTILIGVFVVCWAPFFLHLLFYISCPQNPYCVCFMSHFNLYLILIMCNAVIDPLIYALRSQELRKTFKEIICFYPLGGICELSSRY
Sequence of Adenosine receptor A2a (Homo sapiens) (P29274 whole entry): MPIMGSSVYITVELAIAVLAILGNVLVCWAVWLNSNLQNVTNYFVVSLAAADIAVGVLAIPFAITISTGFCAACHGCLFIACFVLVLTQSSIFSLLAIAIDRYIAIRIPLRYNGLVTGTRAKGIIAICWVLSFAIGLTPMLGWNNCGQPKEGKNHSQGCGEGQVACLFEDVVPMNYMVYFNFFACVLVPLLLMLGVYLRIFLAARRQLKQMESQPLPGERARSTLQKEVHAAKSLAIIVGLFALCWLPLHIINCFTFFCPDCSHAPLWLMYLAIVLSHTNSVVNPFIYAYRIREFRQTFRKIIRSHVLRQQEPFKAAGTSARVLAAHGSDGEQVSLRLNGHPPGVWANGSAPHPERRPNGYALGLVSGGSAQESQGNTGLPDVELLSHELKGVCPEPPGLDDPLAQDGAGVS
Sequence of Adrenocorticotropic hormone receptor (Mus musculus) (Q64326 whole entry): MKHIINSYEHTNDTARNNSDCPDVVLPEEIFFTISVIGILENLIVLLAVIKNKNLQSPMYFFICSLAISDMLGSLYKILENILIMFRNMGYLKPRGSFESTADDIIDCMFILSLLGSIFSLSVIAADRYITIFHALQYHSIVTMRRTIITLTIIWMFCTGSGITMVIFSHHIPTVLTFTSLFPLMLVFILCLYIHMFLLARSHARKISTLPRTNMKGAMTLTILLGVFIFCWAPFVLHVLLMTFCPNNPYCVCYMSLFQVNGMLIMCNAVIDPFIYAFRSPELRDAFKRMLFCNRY
Sequence of Melanocortin receptor 4 (Homo sapiens) (P32245 whole entry): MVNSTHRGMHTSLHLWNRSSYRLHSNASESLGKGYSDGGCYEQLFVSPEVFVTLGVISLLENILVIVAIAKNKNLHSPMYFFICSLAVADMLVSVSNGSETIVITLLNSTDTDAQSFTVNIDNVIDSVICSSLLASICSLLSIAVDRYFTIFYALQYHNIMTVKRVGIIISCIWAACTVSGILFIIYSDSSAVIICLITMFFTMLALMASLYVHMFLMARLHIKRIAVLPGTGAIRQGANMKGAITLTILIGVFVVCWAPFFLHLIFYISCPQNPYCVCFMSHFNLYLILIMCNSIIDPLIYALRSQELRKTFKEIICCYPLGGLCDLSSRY
Sequence of Melanocortin receptor 3 (Homo sapiens) (P41968 whole entry): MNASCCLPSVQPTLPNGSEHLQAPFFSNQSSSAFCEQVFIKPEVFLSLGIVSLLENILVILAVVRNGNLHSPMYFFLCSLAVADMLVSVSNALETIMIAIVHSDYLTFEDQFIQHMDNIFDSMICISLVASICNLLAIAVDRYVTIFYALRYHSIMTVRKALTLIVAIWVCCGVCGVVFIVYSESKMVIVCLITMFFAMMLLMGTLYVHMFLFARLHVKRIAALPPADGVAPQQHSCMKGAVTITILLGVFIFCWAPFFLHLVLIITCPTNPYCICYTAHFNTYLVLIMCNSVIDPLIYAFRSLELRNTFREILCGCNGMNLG
Sequence of Melanocyte-stimulating hormone receptor (Homo sapiens) (Q01726 whole entry, looked up): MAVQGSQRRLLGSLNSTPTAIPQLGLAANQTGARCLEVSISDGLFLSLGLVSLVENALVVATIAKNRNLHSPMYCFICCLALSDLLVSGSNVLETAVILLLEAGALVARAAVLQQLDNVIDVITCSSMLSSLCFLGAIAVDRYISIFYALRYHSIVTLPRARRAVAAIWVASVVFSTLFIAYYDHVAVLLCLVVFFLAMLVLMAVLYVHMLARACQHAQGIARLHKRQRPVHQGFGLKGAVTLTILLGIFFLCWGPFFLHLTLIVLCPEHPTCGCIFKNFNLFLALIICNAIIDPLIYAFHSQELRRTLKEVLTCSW
Sequence of Melanocyte-stimulating hormone receptor (Mus musculus) (Q01727 whole entry, looked up): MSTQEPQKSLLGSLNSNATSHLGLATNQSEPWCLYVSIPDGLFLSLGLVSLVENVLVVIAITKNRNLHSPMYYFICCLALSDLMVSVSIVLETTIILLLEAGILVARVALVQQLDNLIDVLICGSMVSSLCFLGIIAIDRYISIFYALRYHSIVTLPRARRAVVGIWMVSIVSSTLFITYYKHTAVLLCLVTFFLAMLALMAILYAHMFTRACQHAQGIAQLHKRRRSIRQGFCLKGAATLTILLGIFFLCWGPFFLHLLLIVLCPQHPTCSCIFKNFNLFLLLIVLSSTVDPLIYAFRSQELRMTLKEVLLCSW

| Activity [1] | Activity [2] | Activity [3] | Activity [4] | Activity [5] | Activity [6] | Activity [7] | Activity [8] | EC50 (Neuromedin-U receptor 2; hek293) | Activity [10] | Activity [11] | Activity [12] | Activity [13] | Activity [14] | Activity [15] | EC50 (Neuromedin-U receptor 2; read-out: EC50) [µM] | Compound | Activity [9] |
| --- | --- | --- | --- | --- | --- | --- | --- | --- | --- | --- | --- | --- | --- | --- | --- | --- | --- |
| inactive | inactive | inactive | inactive | inactive | inactive | inactive | inactive | Not Active | inactive | inactive | inactive | inactive | inactive | inactive |  | COc1cc(-c2oc3ccccc3c(=O)c2O)ccc1O | inactive |
| inactive | inactive | inactive | inactive | inactive | inactive | inactive | inactive | Not Active | inactive | inactive | inactive | inactive | inactive | inactive |  | COc1ccc(C2C=Cc3ccccc3O2)cc1O (racemic) | inactive |
| inactive | inactive | inactive | inactive | inactive | inactive | inactive | inactive | Not Active | inactive | inactive | inactive | inactive | inactive | inactive |  | COc1c(-c2cc(Br)ccc2F)oc2ccccc2c1=O | inactive |
| inactive | inactive | inactive | inactive | inactive | inactive | inactive | inactive |  | inactive | inactive | inactive | inactive | inactive | inactive | 31.1 | O=c1c(O)c(-c2cccc(Cl)c2F)oc2ccccc12 | inactive |
| inactive | inactive | inactive | inactive | inactive | inactive | inactive | inactive |  | inactive | inactive | inactive | inactive | inactive | inactive | 47 | O=c1c(OCCO)c(-c2cc(Br)ccc2F)oc2ccccc12 | inactive |
| inactive | inactive | inactive | inactive | inactive | inactive | inactive | inactive |  | inactive | inactive | inactive | inactive | inactive | inactive | 14 | O=c1c(O)c(-c2cc(Br)ccc2F)oc2ccccc12 | inactive |
| inactive | inactive | inactive | inactive | inactive | inactive | inactive | inactive | Not Active | inactive | inactive | inactive | inactive | inactive | inactive |  | O=c1c(O)c(-c2c(F)ccc(F)c2Cl)oc2ccccc12 | inactive |
| inactive | inactive | inactive | inactive | inactive | inactive | inactive | inactive | Not Active | inactive | inactive | inactive | inactive | inactive | inactive |  | O=c1c(O)c(-c2cccc(Br)c2)oc2ccccc12 | inactive |
| inactive | inactive | inactive | inactive | inactive | inactive | inactive | inactive |  | inactive | inactive | inactive | inactive | inactive | inactive | 253 | COc1ccc(F)c(-c2oc3ccccc3c(=O)c2O)c1 | inactive |
| inactive | inactive | inactive | inactive | inactive | inactive | inactive | inactive | Not Active | inactive | inactive | inactive | inactive | inactive | inactive |  | COc1ccc(-c2cc(=O)c3ccccc3o2)cc1O | inactive |
| inactive | inactive | inactive | inactive | inactive | inactive | inactive | inactive | Not Active | inactive | inactive | inactive | inactive | inactive | inactive |  | COc1cc(-c2cc(=O)c3ccccc3o2)ccc1O | inactive |
